In brackets after ≈: the same amount, converted by molar mass. Activity calls are given as the source filed them. The calls are words filed in the database; no cut-off is given here.
Tests used:
[1] = tested on: Talaromyces marneffei; assay: Antifungal activity against recultured Penicillium marneffei at MIC after 3 to 4 days; assay type: functional
[2] = tested on: Radical scavenging activity; assay: Antioxidant activity of the compound assessed as DPPH radical scavenging activity at 800 ug/ml after 20 mins; assay type: functional
Method in brief: (§1)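 Compound dissolved in methylene dichloride at the stated concentration, mixed with 4 mL 0.1 mM methanolic DPPH, held 20 min at ambient temperature; absorbance read at 517 nm. Scavenging % = (A_DPPH − A_test)/A_DPPH × 100. Triplicate; ascorbic acid positive control.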

[3] = tested on: Aspergillus flavus; assay: Antifungal activity against Aspergillus flavus NCIM 524 at MIC after 3 to 4 days; assay type: functional
[4] = tested on: Pseudomonas aeruginosa; assay: Antibacterial activity against Pseudomonas aeruginosa ATTC 27853 after 16 to 18 hrs by serial dilution method; assay type: functional
Method in brief: (§2)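 Serial drug dilutions in Mueller-Hinton broth adjusted to pH 5.0 with phosphate buffer, inoculated with standardized bacterial suspension, incubated 16–18 h at 37 °C; MIC taken as lowest concentration without conspicuous growth.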

[5] = tested on: Trichophyton mentagrophytes; assay: Antifungal activity against recultured Trichophyton mentagrophytes at MIC after 3 to 4 days; assay type: functional
[6] = tested on: Klebsiella pneumoniae; assay: Antibacterial activity against recultured Klebsiella pneumoniae at MIC after 3 to 4 days by disc diffusion method; assay type: functional
Method in brief: (§3)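 Agar well diffusion: seeded agar plates dried 1 h at 37 °C, wells punched and filled with test compound at MIC level in DMSO; DMSO solvent control. Plates in triplicate, kept at 37 °C for 3–4 days; zone of inhibition read.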

[7] = tested on: Staphylococcus aureus; assay: Antibacterial activity against Staphylococcus aureus ATTC 25923 at MIC after 3 to 4 days by disc diffusion method; assay type: functional; method in brief: as §3
[8] = tested on: Aspergillus fumigatus; assay: Antifungal activity against Aspergillus fumigatus NCIM 902 at MIC after 3 to 4 days; assay type: functional
[9] = tested on: Aspergillus flavus; assay: Antifungal activity against Aspergillus flavus NCIM 524 by serial plate dilution method; assay type: functional
[10] = tested on: Radical scavenging activity; assay: Antioxidant activity of the compound assessed as DPPH radical scavenging activity at 200 ug/ml after 20 mins; assay type: functional; method in brief: as §1
[11] = tested on: Mus musculus; assay: Analgesic activity Wistar albino mouse assessed as tail withdrawal latency time at 100 mg/kg, po administered by intragastric tube after 120 mins (reference value: 1.363 +/- 0.1297 sec); assay type: functional
[12] = tested on: Aspergillus fumigatus; assay: Antifungal activity against Aspergillus fumigatus NCIM 902 by serial plate dilution method; assay type: functional
[13] = tested on: Mus musculus; assay: Analgesic activity Wistar albino mouse assessed as tail withdrawal latency time at 100 mg/kg, po administered by intragastric tube after 180 mins (reference value: 1.363 +/- 0.1297 sec); assay type: functional
[14] = tested on: Klebsiella pneumoniae; assay: Antibacterial activity against recultured Klebsiella pneumoniae after 16 to 18 hrs by serial dilution method; assay type: functional; method in brief: as §2
[15] = tested on: Radical scavenging activity; assay: Antioxidant activity of the compound assessed as DPPH radical scavenging activity at 400 ug/ml after 20 mins; assay type: functional; method in brief: as §1
[16] = tested on: Trichophyton mentagrophytes; assay: Antifungal activity against recultured Trichophyton mentagrophytes by serial plate dilution method; assay type: functional
[17] = tested on: Rattus norvegicus; assay: Antiinflammatory activity rat assessed as reduction of carrageenan-induced paw oedema at 100 mg/kg, po administered 30 mins before carrageenan challenge measured after 60 to 180 mins; assay type: functional, organism-based; design: dose 100 mg/kg
Method in brief: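 Rats randomly assigned, 100 mg/kg orally as suspension in 1% carboxymethyl cellulose, 30 min before carrageenan injected into right hind paw. Paw thickness measured with vernier callipers at 60, 120 and 180 min. Diclofenac reference; mean ± SEM, n = 6, vs vehicle control.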

[18] = tested on: Pseudomonas aeruginosa; assay: Antibacterial activity against Pseudomonas aeruginosa ATTC 27853 at MIC after 3 to 4 days by disc diffusion method; assay type: functional; method in brief: as §3
[19] = tested on: Mus musculus; assay: Analgesic activity Wistar albino mouse assessed as tail withdrawal latency time at 100 mg/kg, po administered by intragastric tube after 60 mins (reference value: 1.363 +/- 0.1297 sec); assay type: functional
[20] = tested on: Talaromyces marneffei; assay: Antifungal activity against recultured Penicillium marneffei by serial plate dilution method; assay type: functional
[21] = tested on: Escherichia coli; assay: Antibacterial activity against Escherichia coli ATTC 25922 at MIC after 3 to 4 days by disc diffusion method; assay type: functional; method in brief: as §3
[22] = tested on: Escherichia coli; assay: Antibacterial activity against Escherichia coli ATTC 25922 after 16 to 18 hrs by serial dilution method; assay type: functional; method in brief: as §2
[23] = tested on: Staphylococcus aureus; assay: Antibacterial activity against Staphylococcus aureus ATTC 25923 after 16 to 18 hrs by serial dilution method; assay type: functional; method in brief: as §2

SMILES | MIC [4] [µM] | MIC [9] [µM] | MIC [12] [µM] | MIC [14] [µM] | MIC [16] [µM] | MIC [20] [µM] | diameter of the inhibition zone (DIZ) [1] [mm] | inhibition [2] [%] | diameter of the inhibition zone (DIZ) [3] [mm] | diameter of the inhibition zone (DIZ) [5] [mm] | diameter of the inhibition zone (DIZ) [6] [mm] | diameter of the inhibition zone (DIZ) [7] [mm] | diameter of the inhibition zone (DIZ) [8] [mm] | inhibition [10] [%] | Time [11] [s] | Time [13] [s] | inhibition [15] [%] | Activity [17] | diameter of the inhibition zone (DIZ) [18] [mm] | Time [19] [s] | further results
COc1ccc(Br)c(-c2n[nH]c(=S)n2N)c1 | 41.5 (≈ 12.5 µg/mL) | 20.8 (≈ 6.25 µg/mL) | 20.8 (≈ 6.25 µg/mL) | 20.8 (≈ 6.25 µg/mL) | 20.8 (≈ 6.25 µg/mL) | 20.8 (≈ 6.25 µg/mL) | 16 | 67.5 | 16 | 16 | 16 | 11 | 16 | 52.7 | 3.388 | 2.338 | 56.8 | Active | 11 | 3.463 | diameter of the inhibition zone (DIZ) [21]: 16 mm; MIC [22]: 20.8 µM (≈ 6.25 µg/mL); MIC [23]: 41.5 µM (≈ 12.5 µg/mL)
O=C1O[C@H]([C@@H](O)CO)C(O)=C1O | – | – | – | – | – | – | – | 96 | – | – | – | – | – | 87.6 | – | – | 95 | – | – | – | –
COc1ccc(Br)c(-c2nnc3sc(-c4cc(Cl)cc(Cl)c4)nn23)c1 | 13.7 (≈ 6.25 µg/mL) | 27.4 (≈ 12.5 µg/mL) | 13.7 (≈ 6.25 µg/mL) | 13.7 (≈ 6.25 µg/mL) | 13.7 (≈ 6.25 µg/mL) | 13.7 (≈ 6.25 µg/mL) | 16 | 66.8 | 11 | 16 | 16 | 11 | 16 | 49.8 | 3.075 | 2.388 | 54.3 | Active | 16 | 3.421 | diameter of the inhibition zone (DIZ) [21]: 16 mm; MIC [22]: 13.7 µM (≈ 6.25 µg/mL); MIC [23]: 27.4 µM (≈ 12.5 µg/mL)
COc1ccc(Br)c(-c2nnc3sc(-c4ccc(N)cc4)nn23)c1 | 15.5 (≈ 6.25 µg/mL) | 31.1 (≈ 12.5 µg/mL) | 31.1 (≈ 12.5 µg/mL) | 31.1 (≈ 12.5 µg/mL) | 15.5 (≈ 6.25 µg/mL) | 31.1 (≈ 12.5 µg/mL) | 11 | 75.9 | 11 | 16 | 11 | 11 | 11 | 60.3 | 3.563 | 2.425 | 68 | Active | 16 | 3.675 | diameter of the inhibition zone (DIZ) [21]: 11 mm; MIC [22]: 31.1 µM (≈ 12.5 µg/mL); MIC [23]: 31.1 µM (≈ 12.5 µg/mL)
COc1ccc(Br)c(-c2nnc3n2NC(c2ccccc2OC)S3)c1 (configuration not stated) | 29.8 (≈ 12.5 µg/mL) | 14.9 (≈ 6.25 µg/mL) | 14.9 (≈ 6.25 µg/mL) | 29.8 (≈ 12.5 µg/mL) | 14.9 (≈ 6.25 µg/mL) | 29.9 (≈ 12.5 µg/mL) | 11 | – | 16 | 16 | 11 | 11 | 16 | – | 2.652 | 2.501 | – | Active | 11 | 2.387 | diameter of the inhibition zone (DIZ) [21]: 16 mm; MIC [22]: 14.9 µM (≈ 6.25 µg/mL); MIC [23]: 29.8 µM (≈ 12.5 µg/mL)

Now from value to compound, other results behind:

MIC [4] [µM] | MIC [9] [µM] | MIC [12] [µM] | MIC [14] [µM] | MIC [16] [µM] | MIC [20] [µM] | SMILES | diameter of the inhibition zone (DIZ) [1] [mm] | inhibition [2] [%] | diameter of the inhibition zone (DIZ) [3] [mm] | diameter of the inhibition zone (DIZ) [5] [mm] | diameter of the inhibition zone (DIZ) [6] [mm] | diameter of the inhibition zone (DIZ) [7] [mm] | diameter of the inhibition zone (DIZ) [8] [mm] | inhibition [10] [%] | Time [11] [s] | Time [13] [s] | inhibition [15] [%] | Activity [17] | diameter of the inhibition zone (DIZ) [18] [mm] | Time [19] [s] | further results
29.8 (≈ 12.5 µg/mL) | 29.8 (≈ 12.5 µg/mL) | 14.9 (≈ 6.25 µg/mL) | 29.8 (≈ 12.5 µg/mL) | 29.8 (≈ 12.5 µg/mL) | 14.9 (≈ 6.25 µg/mL) | COc1ccc(C2Nn3c(nnc3-c3cc(OC)ccc3Br)S2)cc1 (configuration not stated) | 16 | 77.9 | 11 | 11 | 11 | 11 | 16 | 40.6 | 3.334 | 2.841 | 65.9 | Active | 11 | 3.468 | diameter of the inhibition zone (DIZ) [21]: 11 mm; MIC [22]: 29.8 µM (≈ 12.5 µg/mL); MIC [23]: 29.8 µM (≈ 12.5 µg/mL)
14.4 (≈ 6.25 µg/mL) | 14.4 (≈ 6.25 µg/mL) | 14.4 (≈ 6.25 µg/mL) | 14.4 (≈ 6.25 µg/mL) | 28.8 (≈ 12.5 µg/mL) | 14.4 (≈ 6.25 µg/mL) | COc1ccc(Br)c(-c2nnc3n2NC(c2ccc([N+](=O)[O-])cc2)S3)c1 (configuration not stated) | 16 | 82.7 | 16 | 11 | 16 | 11 | 16 | 53.2 | 3.563 | 2.425 | 72.4 | Active | 16 | 3.675 | diameter of the inhibition zone (DIZ) [21]: 11 mm; MIC [22]: 28.8 µM (≈ 12.5 µg/mL); MIC [23]: 28.8 µM (≈ 12.5 µg/mL)
14.8 (≈ 6.25 µg/mL) | 16.1 (≈ 6.8 µg/mL) | 16.1 (≈ 6.8 µg/mL) | 14.8 (≈ 6.25 µg/mL) | 16.1 (≈ 6.8 µg/mL) | 16.1 (≈ 6.8 µg/mL) | COc1ccc(Br)c(-c2nnc3n2NC(c2ccc(Cl)cc2)S3)c1 (configuration not stated) | 11 | 63.4 | 16 | 16 | 16 | 11 | 16 | 42.3 | 3.563 | 2.425 | 48.1 | Active | 16 | 3.675 | diameter of the inhibition zone (DIZ) [21]: 16 mm; MIC [22]: 14.8 µM (≈ 6.25 µg/mL); MIC [23]: 29.5 µM (≈ 12.5 µg/mL)
29.5 (≈ 12.5 µg/mL) | 29.5 (≈ 12.5 µg/mL) | 29.5 (≈ 12.5 µg/mL) | 29.5 (≈ 12.5 µg/mL) | 29.5 (≈ 12.5 µg/mL) | 29.5 (≈ 12.5 µg/mL) | COc1ccc(Br)c(-c2nnc3n2NC(c2cccc(Cl)c2)S3)c1 (configuration not stated) | 11 | 62.5 | 11 | 11 | 11 | 11 | 11 | 35.9 | 3.623 | 2.235 | 44.7 | Active | 11 | 3.546 | diameter of the inhibition zone (DIZ) [21]: 11 mm; MIC [22]: 29.5 µM (≈ 12.5 µg/mL); MIC [23]: 29.5 µM (≈ 12.5 µg/mL)
28.9 (≈ 12.5 µg/mL) | 14.5 (≈ 6.25 µg/mL) | 14.5 (≈ 6.25 µg/mL) | 28.9 (≈ 12.5 µg/mL) | 14.5 (≈ 6.25 µg/mL) | 14.5 (≈ 6.25 µg/mL) | COc1ccc(Br)c(-c2nnc3sc(-c4ccc([N+](=O)[O-])cc4)nn23)c1 | 16 | 71.9 | 16 | 16 | 11 | 11 | 16 | 62.9 | 3.263 | 2.663 | 68.1 | Active | 11 | 3.375 | diameter of the inhibition zone (DIZ) [21]: 11 mm; MIC [22]: 28.9 µM (≈ 12.5 µg/mL); MIC [23]: 28.9 µM (≈ 12.5 µg/mL)

— ChEMBL document CHEMBL1955832, “Facile synthesis, characterization and pharmacological activities of 3,6-disubstituted 1,2,4-triazolo[3,4-b][1,3,4]thiadiazoles and 5,6-dihydro-3,6-disubstituted-1,2,4-triazolo[3,4-b][1,3,4]thiadiazoles” (2012)
